SKKanGAS inh: S. pyogenes SKKanGAS growth inhibitors in kanamycin, primary screen, streptokinase expression inhibitor project, SKKanGAS strain, BacTiter-Glo luminescence. 6 h. inhibition, % at 7.5 µM. 300,000 compounds, 1.3% hits;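 active means mean replicate score, as percent of positive control median, at least 50; inconclusive means mean below 50 but one replicate at or above 50; inactive means mean and every replicate below 50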;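 further: strain carries kanamycin resistance gene driven by streptokinase promoter and grows in 40 µg/ml kanamycin; loss of luminescence reflects streptokinase promoter inhibition or plain growth inhibition; 0% = median of DMSO wells and 100% = positive control at its reference dose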
T cruzi inh: inhibitors of intracellular T. cruzi growth, primary screen, luminescence, NIH3T3 host cells | 300,000 compounds, 1.4% hits | T. cruzi beta-gal in NIH3T3, 90 h | inhibition, % (no concentration beside the values);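 active means mean inhibition across valid replicates above about 55%, limit read from the data; inconclusive means mean below that limit but half or more replicates reach it; inactive means mean below it, under half of replicates reach it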;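 further: signal also drops with host cell toxicity which is not excluded here; 0% = plate median of DMSO wells and 100% = zero luminescence signal; higher percent means less beta-gal luminescence so fewer parasites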
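System: Mouse NIH/3T3 fibroblasts infected with β-gal-expressing T. cruzi Tulahuen C4 | Quantity: NIH/3T3 cells, 5,000 per well | Reagent: 5000 reporter trypomastigotes per well | Dosing: Compound pinned at 50 nL/well, DMSO | Schedule: 3 h host attachment, then at least 90 h co-culture | Detection: GalScreen luminescence, 60 min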
Beta cell apopt: inhibitors of cytokine-induced beta cell apoptosis, primary screen, luminescence; protection from apoptosis, % (test concentration not listed); 300,000 compounds, 0.8% hits; INS-1E cytokine-induced death, ATP luminescence, 48 h; percent of positive-control rescue, neutral wells zero;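 active means Every replicate reaches about 75%, or at least half do and their mean reaches it too, limit read from the data; inconclusive means At least half of replicates reach the limit but their mean does not; inactive means Under half of replicates reach the limit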;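 further: 0% = cytokine-treated negative control wells and 100% = positive control rescue; higher means more ATP so stronger rescue from cytokine killing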
Mdm2 MdmX PPI: inhibitors of human Mdm2-MdmX association, primary screen, cell-based, luminescence, split luciferase, SaOS-2, uHTS; Protein Mdm4 (Homo sapiens) + E3 ubiquitin-protein ligase Mdm2 (Homo sapiens), …; SaOS-2 split-luciferase Mdm2/MdmX complementation; inhibition, % at 8 µM; 330,000 compounds, 3% hits; AID 485346, 2010;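 active means inhibition of at least 50% at 8 µM in the primary screen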
CSC inhib: cancer stem cell viability inhibitors, primary screen, luminescence; 300,000 compounds, 1.1% hits; AID 2717, 2010; inhibition, % at 7.5 µM; cancer stem cell-like cells viability; in the data active means inhibition above about 75%; inconclusive means no clear call, values can overlap the other calls; tested in HMLE shEcad cells
Calb FLC: C. albicans growth inhibition with fluconazole, primary screen, CaCi-2 strain, Alamar Blue fluorescence. AID 1979, 2009. C. albicans CaCi-2 (fluconazole-resistant clinical isolate) + fluconazole, 48 h. 300,000 compounds, 0.57% hits. growth inhibition, % (no concentration beside the values);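 active means growth inhibition above about 58% in most replicates, limit read from the data, passing the limit was not always enough; inconclusive means exactly half the replicates above a set limit; inactive means most replicates below a set limit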;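 further: all wells also contain fluconazole at 8 µg/ml as a sub-toxic cotreatment; 0% = median of DMSO wells and 100% = median of geldanamycin control wells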
* marks the source's active call; other numbers are inactive results; ? = inconclusive; · = no result shown. Hits are enriched below; roughly 5.7% of the tested compounds scored in any of these assays.

SMILES	SKKanGAS inh	T cruzi inh	Beta cell apopt	Mdm2 MdmX PPI	CSC inhib	Calb FLC
Cc1nc(-c2ccccn2)nc(SCC(=O)c2ccccc2)c1Cl	93*	9	22	9	-10	3
Cc1ccccc1Nc1ncccc1C(=O)N1CCOCC1	-8	0	-2	-7	-2	109*
NC(=S)N/N=C/c1ccccc1OCCSc1ccc(Cl)cc1	14	57*	29	39	-4	-18
CN1CCN(c2nc(-c3ccccc3)nc(-c3ccc(F)cc3)c2C#N)CC1	-2	55*	10	18	30	16
CCCN(CC(=O)Nc1ccccc1C)C(=O)c1ccc(=O)n(Cc2ccccc2)n1	-4	-5	-2	10	4	-1
COc1ccc(S(=O)(=O)N2CCN3CCCC3C2)cc1 (stereo unspecified)	1	-1	-4	11	2	-3
CC(Oc1ccc(Cl)cc1)C(=O)NNC(=S)NC(=O)c1ccco1 (stereo unspecified)	92*	-23	16	40	7	?
O=[N+]([O-])c1ccc(/C=C/c2ccc3cccc(O)c3n2)cc1	-1	-5	20	-109	39	-1
COc1cc(N2N=C(c3ccccc3)CC2c2ccccc2)c(C=O)cc1C=O (stereo unspecified)	55*	7	-4	35	3	-4
O=C(Nc1ccc(Cl)cc1)Nc1nc(-c2ccccc2O)cs1	61*	40	109*	27	28	1
O=C(Nc1cccc([N+](=O)[O-])c1)C12CC3CC(C1)CC(n1cnc([N+](=O)[O-])n1)(C3)C2	11	64*	-11	19	-7	-4
C/C(=N\NC(=O)CSCc1ccccc1Cl)c1cc(O)ccc1O	2	46	-8	43	34	95*
Cc1ccccc1OCCn1cc(/C=C(\C#N)C(=O)NCc2ccco2)c2ccccc21	10	4	6	43	4	9
CCN(Cc1ccc(C#CCCO)cc1)CC1CCCN(CCc2cccc(F)c2)C1 (stereo unspecified)	-1	64*	6	27	12	10
O=c1[nH]n2c(C(F)(F)F)cc(C3CC3)nc2c1N=Nc1ccccc1	-3	6	-3	30	21	88*
CSc1ccccc1C(=O)N1CCN(c2cccc(Cl)c2)CC1	-6	-1	-4	47	37	2
Cc1c(NC(=O)Cn2[nH]c(=O)c3ccccc3c2=O)c(=O)n(-c2ccccc2)n1C	0	-5	1	6	-6	11
O=C(O)c1ccc(N/N=C/c2ccc(OC(=O)c3cccc(Cl)c3)cc2)cc1	57*	-4	0	-1	5	3
CC1=C/C(=N\NC(=S)NCCc2ccccc2)CC(C)(C)C1	52*	19	3	-43	59	96*
Cc1ccccc1CNC(=O)Nc1ccc(Cl)cc1	2	2	0	-26	-3	-1
CC1CN(S(=O)(=O)c2ccc(C(=O)NCCCn3ccnc3)cc2)CC(C)O1 (stereo unspecified)	2	2	113*	-19	67	-3
O=C(NCC1CCCO1)c1ccc([N+](=O)[O-])s1 (stereo unspecified)	4	67*	2	-19	-6	7
CC1CCCN(C(=O)COC(=O)Cc2c(F)cccc2Cl)C1 (stereo unspecified)	-2	2	1	-31	9	-5
Cn1c(=O)c(C(=O)NNC(=O)c2ccccc2Cl)c(O)c2ccccc21	51*	-9	-1	30	17	-8
c1ccc2c(Nc3nnc(-c4ccncc4)s3)cccc2c1	5	57*	1	3	7	5
SMILES	SKKanGAS inh	T cruzi inh	Beta cell apopt	Mdm2 MdmX PPI	CSC inhib	Calb FLC
C=CCOc1ccc(/C=C/C(=O)OCC(=O)N(C)C2CCS(=O)(=O)C2)cc1 (stereo unspecified)	-3	1	4	9	-10	-5
Cc1ccc(CNc2nc(-c3cccs3)nc3ccccc23)cc1	29	34	6	24	92*	6
CCN(CC(=O)Nc1cc(Cl)ccc1C)C(=O)c1ccc2c(=O)n3c(nc2c1)CCC3	1	-7	0	2	7	-7
Cc1cc(C)n(-c2nc3sc4c(c3c(=O)[nH]2)CCCC4)n1	93*	-8	50	·	·	-25
Cc1cc(C)c(C)c(S(=O)(=O)N2CCN(c3ccc(O)cc3)CC2)c1C	-1	7	-8	17	85*	-39
CCN(CC)c1ccc(C=Nc2ccccc2C)c(O)c1	-6	-13	-6	7	-11	7
Cc1cccc(C)c1OCC(=O)Nc1ccccc1N1CCCCC1	86*	27	-8	18	39	-1
O=C(COC(=O)CCC(=O)c1ccc(F)cc1)Nc1ccc(Cl)cn1	·	·	-4	-22	-11	·
COC(=O)c1cc(NC(=O)CC2SC(=Nc3ccccc3)N(CCc3c[nH]c4ccccc34)C2=O)cc(C(=O)OC)c1 (stereo unspecified)	25	67*	4	48	49	-6
COc1ccc([C@H]2CC(=O)C=C(c3ccnc4ccc(Cl)cc34)C2)cc1	·	·	89*	40	33	·
COc1ccc(N=Nc2cc(-c3ccccc3)ccc2O)cc1	56*	-14	-8	-39	19	1
COc1cc2ccccc2cc1C(=O)N1CCCCC1	0	3	-9	16	-3	10
O=C(c1cnc(N2CCN(c3ccccn3)CC2)c2ccccc12)N1CCN(c2cccc(Cl)c2)CC1	18	7	75*	45	45	19
COc1cccc(NC(=O)c2cccc(C(=O)Nc3cccc(OC)c3)n2)c1	-1	-5	4	17	-5	2
NS(=O)(=O)c1ccc(CCNC(=O)C(=O)NCC2OCCN2S(=O)(=O)c2ccc(Cl)cc2)cc1 (stereo unspecified)	-2	1	4	24	1	1
O=C(N/N=C/c1ccccc1)c1ccco1	1	-5	4	18	10	-2
O=C(COc1ccc(Br)cc1Cl)NC1CCN(Cc2ccccc2)CC1	3	61*	-4	19	4	-4
CN1CCN(CC(C)(C)NS(=O)(=O)c2ccc(Cl)cc2)CC1	-6	70*	-2	22	48	-26
O=C(Nc1cc(Cl)ccc1O)c1cc2n(n1)C(C(F)(F)F)CC(c1ccc3c(c1)OCO3)N2 (stereo unspecified)	101*	2	8	27	30	8
C[C@H]1CN=C(Nc2ccccc2)N1CCc1ccccc1	·	·	-8	-23	-11	·
CN(C)c1cccc(NC(=O)c2ccco2)c1	-4	-6	3	7	-3	0
